What is called MIC is the lowest concentration that inhibits growth of the organism. Usually GI50 stands for the concentration at which growth is held to half of that of the control. By logP is commonly meant a log measure of how a compound divides between an organic and an aqueous phase. A higher logP goes with a more lipophilic compound.

The results in this text go back to ChEMBL document CHEMBL5385902, “Synthesis of urea and thiourea derivatives of C20-epi-aminosalinomycin and their activity against Trypanosoma brucei” (Eur J Med Chem, 2023).

Molecules are shown by their SMILES. ≈ marks a conversion by molar mass, not a printed value. Calls of active or inactive are those of the source. No cut-off for these calls is given here.

The test system of data set [1] is Trypanosoma brucei. As to the kind of experiment: Trypanocidal activity against bloodstream form of Trypanosoma brucei 427-221a assessed as parasite killing incubated for 24 hrs by microscopic analysis. The class given is functional. In outline: (§1)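 Bloodstream-form T. brucei 427-221a seeded at 1 × 10^4 mL^-1 or HL-60 cells at 5 × 10^4 mL^-1 in Baltz medium with 16.7% heat-inactivated bovine serum, 0.9% DMSO, 10-fold dilutions 100 μM to 100 nM; 37 °C, 5% CO2. MIC, concentration killing all cells, determined microscopically. Possible values 100 μM down to […].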

The subject of data set [2] is Trypanosoma brucei. As to the kind of experiment: Trypanocidal activity against bloodstream form of Trypanosoma brucei 427-221a assessed as inhibition of parasite growth incubated for 24 hrs and measured at 48 hrs following resazurin challenge by resazurin assay. The class given is functional. The following applies: time 72 hrs. Put shortly:
(§2)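 Bloodstream-form T. brucei 427-221a (1 × 10^4 mL^-1) or HL-60 cells (5 × 10^4 mL^-1) in Baltz medium with 16.7% heat-inactivated bovine serum, 0.9% DMSO, 10-fold dilutions 100 μM to 100 nM; 37 °C, 5% CO2, 24 h. Resazurin then added, 48 h more; absorbance 570 nm, reference 630 nm. GI50 by linear interpolation; mean and SD of three independent experiments.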
In general terms: Resazurin is reduced to fluorescent resorufin, in cell work by metabolically active cells.

Data set [3] in a line: Selectivity index, ratio of GI50 for cytotoxicity against human HL60 cells to GI50 for Trypanocidal activity against bloodstream form of Trypanosoma brucei 427-221a. The class given is toxicity, cell-based. The settings on record: read-out: RatioGI50. Put shortly: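 Ratio of HL-60 GI50 to T. brucei GI50. Both from the resazurin assay in Baltz medium with 16.7% heat-inactivated bovine serum and 0.9% DMSO, 10-fold dilutions 100 μM to 100 nM, 24 h then 48 h with resazurin. GI50 by linear interpolation, three independent experiments.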

Data set [4] can be described thus: Cytotoxicity against human HL-60 cells assessed as cell killing incubated for 24 hrs by microscopic analysis. The class given is toxicity, cell-based. The settings on record: read-out: MIC. Put shortly:
as §1

Data set [5] in a line: Cytotoxicity against human HL-60 cells assessed as inhibition of cell growth incubated for 24 hrs and measured at 48 hrs following resazurin challenge by resazurin assay. The class given is toxicity, cell-based. Put shortly: as §2
For data set [6], the system named is Trypanosoma brucei. As to the kind of experiment: Trypanocidal activity against bloodstream form of Trypanosoma brucei 427-221a assessed as increase in cell swelling activity at 100 uM measured every 10 min for 60 mins by light scattering method. The class given is functional, organism-based. Put shortly: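 Light-scattering cell-volume assay. 1 × 10^7 bloodstream-form T. brucei 427-221a in 200 μL Baltz medium with 100 μM compound and 0.9% DMSO; controls with DMSO only. Absorbance at 490 nm read every 10 min for 60 min; falling absorbance indicates cell swelling. Rate constant k of the absorbance decrease derived. Means of three independent experiments.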

Data set [7] can be described thus: Selectivity index, ratio of MIC for cytotoxicity against human HL60 cells to MIC for Trypanocidal activity against bloodstream form of Trypanosoma brucei 427-221a. The class given is toxicity, cell-based. The settings on record: read-out: Selectivity Index.
Data set [8] in a line: Lipophilicity, log P of the compound. The class given is physicochemical. The following applies: octanol/water.

As for `CCCCNC(=S)N[C@H]1C=C[C@]2(O[C@H]([C@@H](CC)C(=O)[C@@H](C)[C@@H](O)[C@H](C)[C@@H]3O[C@@H]([C@@H](CC)C(=O)O)CC[C@@H]3C)[C@@H](C)C[C@H]2C)O[C@@]12CC[C@@](C)([C@H]1CC[C@](O)(CC)[C@H](C)O1)O2`, the MIC in the data set on Trypanosoma brucei [1] is 1 µM (≈ 0.865 µg/mL). Also, in the data set with Trypanosoma brucei [2], the GI50 came to 0.18 µM. Besides, the selectivity ratio is 46.7 in data set [3] and 10 in data set [7]. Further, the MCC at 24 h in data set [4] is 10 µM. Further, the GI50 at 72 h in data set [5] came out at 8.4 µM. The outcome in the data set with Trypanosoma brucei [6] was Active.
As for `CC[C@@H](C(=O)[C@@H](C)[C@@H](O)[C@H](C)[C@@H]1O[C@@H]([C@@H](CC)C(=O)O)CC[C@@H]1C)[C@H]1O[C@]2(C=C[C@@H](O)[C@]3(CC[C@@](C)([C@H]4CC[C@](O)(CC)[C@H](C)O4)O3)O2)[C@H](C)C[C@@H]1C` [SALINOMYCIN], in the data set with Trypanosoma brucei [1], the MIC worked out at 1 µM (≈ 0.751 µg/mL). Besides, the GI50 in the data set with Trypanosoma brucei [2] amounted to 0.27 µM. This molecule also gave a logP in data set [8] above 6.2. Besides, the selectivity ratio in data set [3] stood at 74.1; in data set [7], 100. Further, the MCC at 24 h in data set [4] is 100 µM. The concentration for 50% growth inhibition (GI50) at 72 h in data set [5] was found to be 20 µM. In the data set on Trypanosoma brucei [6], the result was Active.
In the case of `CC[C@@H](C(=O)[C@@H](C)[C@@H](O)[C@H](C)[C@@H]1O[C@@H]([C@@H](CC)C(=O)O)CC[C@@H]1C)[C@H]1O[C@]2(C=C[C@H](N)[C@]3(CC[C@@](C)([C@H]4CC[C@](O)(CC)[C@H](C)O4)O3)O2)[C@H](C)C[C@@H]1C`, the MIC with Trypanosoma brucei [1] is 10 µM (≈ 7.5 µg/mL). Further, the GI50 with Trypanosoma brucei [2] came to 3.3 µM. Further, the values for the selectivity ratio in data set [3] and in data set [7] were 25.2 and 10, respectively. In addition, the MCC at 24 h in data set [4] was determined as 100 µM. Also, the GI50 at 72 h in data set [5] came to 83.2 µM. The outcome in the data set on Trypanosoma brucei [6] was inactive.
Take `CC[C@@H](C(=O)[C@@H](C)[C@@H](O)[C@H](C)[C@@H]1O[C@@H]([C@@H](CC)C(=O)O)CC[C@@H]1C)[C@H]1O[C@]2(C=C[C@H](NC(=S)Nc3ccccc3)[C@]3(CC[C@@](C)([C@H]4CC[C@](O)(CC)[C@H](C)O4)O3)O2)[C@H](C)C[C@@H]1C`: the minimum inhibitory concentration (MIC) in the data set with Trypanosoma brucei [1] was determined as 1 µM (≈ 0.885 µg/mL). In the data set with Trypanosoma brucei [2], the GI50 was 0.22 µM. Besides, the selectivity ratio is 40.5 in data set [3] and 10 in data set [7]. Also, in data set [4], the MCC at 24 h was 10 µM. The GI50 at 72 h in data set [5] is 8.9 µM. Moreover, the outcome in the data set on Trypanosoma brucei [6] was Active.
For `CCCCNC(=O)N[C@H]1C=C[C@]2(O[C@H]([C@@H](CC)C(=O)[C@@H](C)[C@@H](O)[C@H](C)[C@@H]3O[C@@H]([C@@H](CC)C(=O)O)CC[C@@H]3C)[C@@H](C)C[C@H]2C)O[C@@]12CC[C@@](C)([C@H]1CC[C@](O)(CC)[C@H](C)O1)O2`, in the data set on Trypanosoma brucei [1], the MIC worked out at 1 µM (≈ 0.849 µg/mL). Besides, the GI50 in the data set with Trypanosoma brucei [2] was found to be 0.36 µM. Moreover, the values for the selectivity ratio in data set [3] and in data set [7] were 55 and 100, respectively. The MCC at 24 h in data set [4] is 100 µM. The GI50 at 72 h in data set [5] is 19.8 µM. Besides, in the data set on Trypanosoma brucei [6], the result was Active.
